Source: PMC4636458 (Molecular cancer therapeutics, 2015)
Where two headings read alike, the source gives them in different places.

Target: recombinant human ezrin (Homo sapiens, UniProt P15311)
Test: SPR
Assay type: binding
Conditions: read-out: KD (μM)^a, HBS-P pH 7.4, 2-10% DMSO, room temperature
Summary of the method: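 Untagged full-length recombinant human ezrin was expressed in E. coli M15 [pREP4] from a pQE16 vector. It was amine-coupled (~10,000 RU) in sodium acetate pH 4.5 to the second flow cell of a CM5 chip, with the first flow cell left empty for background subtraction. Running buffer was HBS-P (10 mM HEPES pH 7.4, 150 mM NaCl, 0.05% P20) with 2–10% DMSO. Seven concentrations (0.78–50 μM) were injected in triplicate over ezrin and control surfaces.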

recombinant human ezrin, sequence (P15311 whole entry): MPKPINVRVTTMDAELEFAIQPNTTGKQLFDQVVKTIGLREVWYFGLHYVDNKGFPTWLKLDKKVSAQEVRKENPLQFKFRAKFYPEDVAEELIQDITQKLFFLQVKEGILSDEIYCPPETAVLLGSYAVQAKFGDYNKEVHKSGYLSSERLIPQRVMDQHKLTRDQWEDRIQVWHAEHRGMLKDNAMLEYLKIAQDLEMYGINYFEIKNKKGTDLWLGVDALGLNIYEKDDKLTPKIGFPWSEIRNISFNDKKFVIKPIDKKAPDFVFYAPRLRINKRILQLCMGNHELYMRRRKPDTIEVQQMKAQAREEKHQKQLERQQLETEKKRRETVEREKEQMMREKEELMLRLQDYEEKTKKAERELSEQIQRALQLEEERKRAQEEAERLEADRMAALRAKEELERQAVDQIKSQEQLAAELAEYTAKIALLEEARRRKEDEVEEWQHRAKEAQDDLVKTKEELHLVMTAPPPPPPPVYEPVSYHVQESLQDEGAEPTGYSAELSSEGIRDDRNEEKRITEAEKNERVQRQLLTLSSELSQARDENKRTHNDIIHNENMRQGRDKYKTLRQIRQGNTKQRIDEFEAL

**Q.** With CN1CCN(c2ccc(Nc3c4ccccc4nc4ccccc34)cc2)CC1 [MMV006172] as the compound, how does the Kd (n=3) read?
**A.** Its Kd is 6.1 ± 2.8 µM.

**Q.** How did the Kd (n=3) turn out when CC1CCN(Cc2ccc(NC(=O)c3cc4ccc5cccnc5c4[nH]3)cc2)CC1 [MMV020549] was run?
**A.** Its Kd is 10.7 ± 0.4 µM.

**Q.** With CCOC(=O)c1cn(CC)c2cc(N(C)CCc3ccc(OC)c(OC)c3)c(F)cc2c1=O [MMV665977] as the compound, how does the Kd (n=5) read?
**A.** Its Kd is 3.1 ± 1.6 µM.

**Q.** With COc1ccc(CCN2CCC(CN(C)Cc3cnn(-c4ccccc4)c3)CC2)cc1 [MMV666069] as the compound, how does the Kd (n=5) read?
**A.** Its Kd is 2.1 ± 1 µM.

**Q.** For CCn1c(SCC(=O)Nc2cc(C(F)(F)F)ccc2Cl)nc2ccccc2c1=O [MMV666103], which Kd (n=4) is on record?
**A.** Its Kd is 2.6 ± 1 µM.

**Q.** For CN(N=O)C1=C(NC2CCCCC2)C(=O)c2ccccc2C1=O [MMV667492], which Kd (n=2) is on record?
**A.** Its Kd is 29.4 ± 4.4 µM.
